Publication PMC12100521 (Chemical Science, 2025)
“And” between values parts separate entries of the source, which are not always exact repeats. Equal entries are not always repeated.

Assays:
CYP125MRCA [1] = assay: UV-Vis difference-spectrum substrate titration; type: binding; details: read-out: Kd (Hill model), Table 1
CYP125MRCA [2] = assay: UV-Vis spin-state; type: binding; details: 30 °C, enzyme ~2 μM
CYP125MRCA [3] = assay: In vitro oxidation assay, spinach ferredoxin/ferredoxin reductase/NADPH, GC-MS; type: biochemical; details: substrate 100 μM, enzyme 2 μM, 20 h, room temperature
CYP125A1 [4] = details: read-out: Kd CYP125A1; cited from earlier work
CYP125MRCAAlt [5] = assay: UV-Vis spin-state shift binding screen after imidazole treatment; details: enzyme pre-treated with imidazole (~1.3 mM)
MmarCYP125A7 = details: cited from earlier work
CYP125A1 [6] = details: cited from earlier work
[7] = system: CYP125A1, CYP125A6 and CYP125A7; details: cited from earlier work
CYP125MRCAAlt [8] = assay: In vitro oxidation assay, spinach ferredoxin/ferredoxin reductase/NADPH, GC-MS; type: biochemical; details: reconstituted spinach ferredoxin/reductase/NADPH system
Method in brief: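 Enzyme (2 μM in the method text) and substrate (100 μM) were equilibrated 3 min at room temperature in oxygenated 50 mM Tris, pH 7.4. Added G6P (5 mM), G6PDH (0.7 U/mL), ferredoxin (4 μM), reductase (0.2 U/mL) and catalase (0.03 mg/mL), then NADPH (1 mM). Ran 20 h, quenched with HCl, octanoic acid internal standard, ethyl acetate extraction, BSTFA/TMCS derivatisation, products assigned by mass spectra and retention times.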

CYP125MRCA [9] = type: biochemical; details: 1 : 1 mixture of substrates
Mtb CYP125A1 = details: cited from earlier work

Structure (SMILES)	Kd (CYP125MRCA [1]) [µM]	Substrate-induced shift of the Soret band (LS to HS) (CYP125MRCA [2])	Oxidation by CYP125MRCA (products by GC-MS) (CYP125MRCA [3])	Binding detected by shift back to HS peak (CYP125MRCAAlt [5])	further results
CC(C)[C@H](C)CC[C@@H](C)[C@H]1CC[C@H]2[C@@H]3CC=C4C[C@@H](O)CC[C@]4(C)[C@H]3CC[C@]12C [campesterol]	4.19 ± 0.05	complete shift of the Soret band to the high spin peak at ∼391 nm	able to effectively oxidise		
CC(C)CCC[C@@H](C)[C@H]1CC[C@H]2[C@@H]3[C@H](O)C=C4C[C@@H](O)CC[C@]4(C)[C@H]3CC[C@]12C [7α-hydroxycholesterol]		Complete or near-complete spin-state shifts			
CC(C)[C@@H](C)/C=C/[C@@H](C)[C@H]1CC[C@H]2C3=CC=C4C[C@@H](O)CC[C@]4(C)[C@H]3CC[C@]12C [ergosterol]		minimal perturbations of the heme centre			
CC[C@H](/C=C/[C@@H](C)[C@H]1CC[C@H]2[C@@H]3CC=C4C[C@@H](O)CC[C@]4(C)[C@H]3CC[C@]12C)C(C)C [stigmasterol]	2.04 ± 0.12	complete shift of the Soret band to the high spin peak at ∼391 nm			
CC(C)=CCC[C@@H](C)[C@H]1CC[C@H]2[C@@H]3CC=C4C[C@@H](O)CC[C@]4(C)[C@H]3CC[C@]12C [desmosterol]		minimal perturbations of the heme centre			
CC(C)CCC[C@@H](C)[C@H]1CC[C@H]2[C@@H]3C[C@@H]4O[C@@]45C[C@@H](O)CC[C@]5(C)[C@H]3CC[C@]12C [5,6α-epoxycholesterol]		Complete or near-complete spin-state shifts			
CC(C)CCC[C@@H](C)[C@H]1CC[C@H]2[C@@H]3[C@@H](O)C=C4C[C@@H](O)CC[C@]4(C)[C@H]3CC[C@]12C [7β-hydroxycholesterol]		Complete or near-complete spin-state shifts			
CC(C)CCC[C@@H](C)[C@H]1CC[C@H]2[C@@H]3CCC4=CC(=O)CC[C@]4(C)[C@H]3CC[C@]12C [cholest-4-en-3-one]	0.85 ± 0.02	completely shift the Soret band to ∼390 nm	able to oxidise	found to bind	Kd (CYP125A1 [4]): 1.18 ± 0.11 µM; Kd (MmarCYP125A7): 0.7 ± 0.4 µM
C=C1CC[C@H](O)C/C1=C/C=C1\CCC[C@]2(C)[C@@H]([C@H](C)CCCC(C)C)CC[C@@H]12 [vitamin D3, cholecalciferol]	1.6 ± 0.22	complete shift in the Soret band to HS	oxidised by CYP125MRCA into four hydroxylation products and one partially underivatised alcohol product	found to bind	Oxidation of vitamin D3 by CYP125A1 (CYP125A1 [6]): does not oxidise; Spectral shift in the Soret band [7]: does not induce a spectral shift in the Soret band; Oxidation by CYP125MRCAAlt (products by GC-MS) (CYP125MRCAAlt [8]): No 25- or 26-hydroxylation activity
CC[C@H](CC[C@@H](C)[C@H]1CC[C@H]2[C@@H]3CCC4=CC(=O)CC[C@]4(C)[C@H]3CC[C@]12C)C(C)C [stigmast-4-en-3-one]	1.61 ± 0.11	complete shift of the Soret band to the high spin peak at ∼391 nm		found to bind	Preference for stigmast-4-en-3-one versus cholest-4-en-3-one (CYP125MRCA [9]): 3.2 fold
CC(C)CCC[C@@H](C)[C@H]1CC[C@H]2[C@@H]3C(=O)C=C4C[C@@H](O)CC[C@]4(C)[C@H]3CC[C@]12C [7-ketocholesterol]		Complete or near-complete spin-state shifts			
CC(C)CCC[C@@H](C)[C@H]1CC[C@H]2[C@@H]3CC=C4C[C@@H](O)CC[C@]4(C)[C@H]3CC[C@]12C [cholesterol]	2 ± 0.05	completely shift the Soret band to ∼390 nm	able to oxidise and 26-cholestenoic acid being the major product	found to bind	Preference for cholesterol over sitosterol (Mtb CYP125A1): 1.8 fold; Kd (CYP125A1 [4]): 0.11 ± 0.06 µM; Oxidation by CYP125MRCAAlt (products by GC-MS) (CYP125MRCAAlt [8]): able to oxidise cholesterol, albeit with a lower efficiency and 26-hydroxycholesterol being the major product
